Source: ChEMBL document CHEMBL1153939, “Novel antagonists of serotonin-4 receptors: synthesis and biological evaluation of pyrrolothienopyrazines” (Bioorg Med Chem, 2009)

Experiments:
[1] = target: 5-hydroxytryptamine receptor 4 (Cavia porcellus) (UniProt O70528); test: Displacement of [3H]GR-113808 from 5HT4 receptor in guinea pig striatum membrane at 1 uM; assay type: cell membranes
How it was run: (§1)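 Guinea pig membranes (15 µg protein/mL) incubated 30 min at 37 °C with 0.6 nM [3H]GR113808 in 50 mM HEPES, pH 7.4, with fixed test concentrations. Nonspecific binding defined with 10 µM serotonin.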

[2] = target: 5-hydroxytryptamine receptor 4 (Cavia porcellus) (UniProt O70528); test: Displacement of [3H]GR-113808 from 5HT4 receptor in guinea pig striatum membrane at 10 nM; assay type: cell membranes; how it was run: as §1
[3] = target: T1, 5-hydroxytryptamine receptor 3A (Homo sapiens, UniProt P46098); test: Binding affinity at 5HT3 receptor
T1 sequence (P46098 whole entry): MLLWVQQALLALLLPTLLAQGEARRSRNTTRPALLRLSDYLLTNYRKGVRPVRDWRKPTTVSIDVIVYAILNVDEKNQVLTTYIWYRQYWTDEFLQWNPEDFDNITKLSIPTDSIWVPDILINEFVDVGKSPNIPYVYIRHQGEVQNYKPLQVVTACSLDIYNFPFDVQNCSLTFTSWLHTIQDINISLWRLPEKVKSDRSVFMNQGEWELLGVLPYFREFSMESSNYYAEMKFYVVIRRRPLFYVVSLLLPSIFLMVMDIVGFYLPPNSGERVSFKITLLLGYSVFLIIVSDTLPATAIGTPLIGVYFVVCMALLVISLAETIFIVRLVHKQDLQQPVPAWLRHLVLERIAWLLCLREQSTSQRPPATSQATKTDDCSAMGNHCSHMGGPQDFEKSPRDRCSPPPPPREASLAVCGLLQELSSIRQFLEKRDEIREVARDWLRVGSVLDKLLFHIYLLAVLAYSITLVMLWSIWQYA

[4] = target: 5-hydroxytryptamine receptor 4 (Homo sapiens, UniProt Q13639); test: Binding affinity at 5HT4 receptor
[5] = target: 5-hydroxytryptamine receptor 4 (Cavia porcellus, UniProt O70528); test: Displacement of [3H]GR-113808 from 5HT4 receptor in guinea pig striatum membrane; assay type: cell membranes; how it was run: as §1
Sequence of 5-hydroxytryptamine receptor 4 (Cavia porcellus, UniProt O70528) (O70528 whole entry): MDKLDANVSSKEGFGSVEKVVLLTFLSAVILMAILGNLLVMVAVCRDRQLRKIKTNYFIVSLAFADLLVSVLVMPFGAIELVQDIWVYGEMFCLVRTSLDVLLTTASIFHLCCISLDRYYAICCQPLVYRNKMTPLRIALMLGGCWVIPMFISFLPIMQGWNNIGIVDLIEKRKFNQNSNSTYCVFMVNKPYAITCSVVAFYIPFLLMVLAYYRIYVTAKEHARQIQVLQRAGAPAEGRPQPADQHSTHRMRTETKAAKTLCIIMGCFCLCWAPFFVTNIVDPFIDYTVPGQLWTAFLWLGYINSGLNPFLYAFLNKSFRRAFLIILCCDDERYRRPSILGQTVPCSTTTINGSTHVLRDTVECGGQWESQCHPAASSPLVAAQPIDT

Sequence of 5-hydroxytryptamine receptor 4 (Homo sapiens, UniProt Q13639) (Q13639 whole entry): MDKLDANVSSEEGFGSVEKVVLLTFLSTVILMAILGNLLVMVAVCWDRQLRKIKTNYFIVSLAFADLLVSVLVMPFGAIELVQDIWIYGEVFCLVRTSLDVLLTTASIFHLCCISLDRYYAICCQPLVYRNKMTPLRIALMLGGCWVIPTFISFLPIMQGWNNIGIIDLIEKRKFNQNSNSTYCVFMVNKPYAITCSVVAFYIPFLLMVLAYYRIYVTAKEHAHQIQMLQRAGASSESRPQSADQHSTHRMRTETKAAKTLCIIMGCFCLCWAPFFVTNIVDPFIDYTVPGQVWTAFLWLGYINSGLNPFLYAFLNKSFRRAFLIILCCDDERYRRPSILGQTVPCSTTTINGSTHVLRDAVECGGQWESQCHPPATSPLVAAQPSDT
Sequence of 5-hydroxytryptamine receptor 4 (Cavia porcellus) (O70528 whole entry): as the sequence (O70528 whole entry) above

CCCCN1CCCC(COc2nc3ccsc3n3cccc23)C1 (configuration not stated)
inhibition [1]: 82%
inhibition [2]: 0%

CCN(CC)CCOC(=O)c1cc(Cl)c(N)cc1OC
Ki [3]: 126 nM

c1cc2c(OCCN3CCCC3)nc3ccsc3n2c1
inhibition [1]: 60%
inhibition [2]: 7%

CN1[C@@H]2CC[C@H]1C[C@@H](OC(=O)c1c[nH]c3ccccc13)C2 [TROPISETRON]
Ki [4]: 200 nM

CCN1CCC(COc2nc3scc(C)c3n3cccc23)CC1
inhibition [1]: 100%
Ki [5]: 9.55 nM
inhibition [2]: 30%

COCCCN1CCC(NC(=O)c2cc(Cl)c(N)c3c2OCC3)CC1 [PRUCALOPRIDE]
Ki [3]: 3980 nM

CCCCCN1CCC(COc2nc3ccsc3n3cccc23)CC1
inhibition [1]: 99%
Ki [5]: 25.7 nM
inhibition [2]: 55%

CCCCN1CCC(COC(=O)c2cc(Cl)c(N)c3c2OCCO3)CC1
Ki [3]: 158 nM
Ki [4]: 0.0158 nM

CCCN1CCCCC1CCOc1nc2ccsc2n2cccc12 (configuration not stated)
inhibition [1]: 72%
inhibition [2]: 0%

CN1CCC(COc2nc3ccsc3n3cccc23)CC1
inhibition [1]: 100%
Ki [5]: 58.9 nM
inhibition [2]: 0%

CN1CCC(COc2nc3sccc3n3cccc23)CC1
inhibition [1]: 100%
Ki [5]: 38 nM
inhibition [2]: 20%

c1cc2c(OCCCCN3CCCCC3)nc3ccsc3n2c1
inhibition [1]: 100%
Ki [5]: 57.5 nM
inhibition [2]: 16%

C=CCCN1CCC(COc2nc3ccsc3n3cccc23)CC1
inhibition [1]: 100%
Ki [5]: 37.2 nM
inhibition [2]: 23%

c1cc2c(OCCN3CCCCC3)nc3ccsc3n2c1
inhibition [1]: 73%
Ki [5]: 417 nM
inhibition [2]: 5%

c1cc2c(OCCCN3CCCCC3)nc3ccsc3n2c1
inhibition [1]: 100%
Ki [5]: 52.5 nM
inhibition [2]: 30%

C=CCCN1CCC(COc2nc3scc(C)c3n3cccc23)CC1
inhibition [1]: 100%
Ki [5]: 11.2 nM
inhibition [2]: 28%

c1ccc(CN2CCN(CCOc3nc4ccsc4n4cccc34)CC2)cc1
inhibition [1]: 13%
inhibition [2]: 0%

CCCCN1CCC(Oc2nc3ccsc3n3cccc23)CC1
inhibition [1]: 50%
inhibition [2]: 1%

CCCN1CCC(COc2nc3sccc3n3cccc23)CC1
inhibition [1]: 100%
Ki [5]: 11.7 nM
inhibition [2]: 54%

c1cc2c(OCCCN3CCNCC3)nc3ccsc3n2c1
inhibition [1]: 75%
inhibition [2]: 14%

c1cc2c(OCCN3CCNCC3)nc3ccsc3n2c1
inhibition [1]: 38%
inhibition [2]: 0%

CCN1CCC(COc2nc3sccc3n3cccc23)CC1
inhibition [1]: 92%
inhibition [2]: 0%

Cc1csc2nc(OCC3CCN(Cc4ccccc4)CC3)c3cccn3c12
inhibition [1]: 100%
inhibition [2]: 11%

CC(C)N1CCC(COc2nc3ccsc3n3cccc23)CC1
inhibition [1]: 100%
Ki [5]: 18.2 nM
inhibition [2]: 38%

C=CCN1CCC(COc2nc3ccsc3n3cccc23)CC1
inhibition [1]: 95%
Ki [5]: 8.71 nM
inhibition [2]: 32%

CCN(CC)CCCCOc1nc2ccsc2n2cccc12
inhibition [1]: 100%
Ki [5]: 16.2 nM
inhibition [2]: 34%

CCCN1CCN(CCOc2nc3ccsc3n3cccc23)CC1
inhibition [1]: 72%
inhibition [2]: 0%

CCC(C)N1CCC(COc2nc3scc(C)c3n3cccc23)CC1 (configuration not stated)
inhibition [1]: 100%
inhibition [2]: 18%

Cc1csc2nc(OCC3CCN(C(C)C)CC3)c3cccn3c12
inhibition [1]: 100%
Ki [5]: 6.46 nM
inhibition [2]: 30%

CCCCN1CCC(CNC(=O)c2c3n(c4ccccc24)CCCO3)CC1 [PIBOSEROD]
Ki [3]: > 1000 nM

c1ccc(CN2CCC(COc3nc4ccsc4n4cccc34)CC2)cc1
inhibition [1]: 100%
Ki [5]: 63.1 nM
inhibition [2]: 0%

CCCN1CCC(Oc2nc3ccsc3n3cccc23)CC1
inhibition [1]: 67%
inhibition [2]: 10%

NCCOc1nc2ccsc2n2cccc12
inhibition [1]: 0%
inhibition [2]: 0%

CCCCCN1CCC(COc2nc3sccc3n3cccc23)CC1
inhibition [1]: 100%
Ki [5]: 49 nM
inhibition [2]: 13%

C=CCN1CCC(COc2nc3sccc3n3cccc23)CC1
inhibition [1]: 99%
Ki [5]: 29.5 nM
inhibition [2]: 49%

c1cc2c(OC3CCNCC3)nc3ccsc3n2c1
inhibition [1]: 26%
inhibition [2]: 0%

CCCCN1CCC(COc2nc3scc(C)c3n3cccc23)CC1
inhibition [1]: 100%
Ki [5]: 5.37 nM
inhibition [2]: 75%

c1cc2c(OCC3CCCCN3)nc3ccsc3n2c1 (configuration not stated)
inhibition [1]: 90%
inhibition [2]: 18%

CCCN1CCCC(COc2nc3ccsc3n3cccc23)C1 (configuration not stated)
inhibition [1]: 91%
inhibition [2]: 0%

CCCCN1CCC(COc2nc3sccc3n3cccc23)CC1
inhibition [1]: 100%
Ki [5]: 20.9 nM
inhibition [2]: 56%

Cc1csc2nc(OCCCN3CCCCC3)c3cccn3c12
inhibition [1]: 100%
Ki [5]: 12.9 nM
inhibition [2]: 26%

c1cc2c(OCC3CCNCC3)nc3ccsc3n2c1
inhibition [1]: 74%
inhibition [2]: 8%

CCCN1CCC(COc2nc3ccsc3n3cccc23)CC1
inhibition [1]: 100%
Ki [5]: 16.2 nM
inhibition [2]: 97%

c1cc2c(OCCCN3CCCC3)nc3ccsc3n2c1
inhibition [1]: 100%
Ki [5]: 74.1 nM
inhibition [2]: 15%

CCCCCN1CCC(COc2nc3scc(C)c3n3cccc23)CC1
inhibition [1]: 100%
inhibition [2]: 20%

CNCCOc1nc2ccsc2n2cccc12
inhibition [1]: 7%
inhibition [2]: 9%

COc1cc(N)c(Cl)cc1C(=O)OCCCN1CCCCC1
Ki [3]: 2000 nM
Ki [4]: 31.6 nM

CCCCN1CCN(CCOc2nc3ccsc3n3cccc23)CC1
inhibition [1]: 66%
inhibition [2]: 12%

c1cc2c(OCCN3CCOCC3)nc3ccsc3n2c1
inhibition [1]: 18%
inhibition [2]: 12%

c1cc2c(OCCC3CCCCN3)nc3ccsc3n2c1 (configuration not stated)
inhibition [1]: 90%
Ki [5]: 617 nM
inhibition [2]: 5%

CCC(C)N1CCC(COc2nc3ccsc3n3cccc23)CC1 (configuration not stated)
inhibition [1]: 56%
inhibition [2]: 2%

CCCCCNC(=N)N/N=C/c1c[nH]c2ccc(OC)cc12 [TEGASEROD]
Ki [3]: > 10000 nM
Ki [4]: 3.98 nM

c1cc2c(OC3CN4CCC3CC4)nc3ccsc3n2c1 (configuration not stated)
inhibition [1]: 53%
inhibition [2]: 11%

CN(CCOc1nc2ccsc2n2cccc12)Cc1ccccc1
inhibition [1]: 20%
inhibition [2]: 2%

Cc1csc2nc(OCC3CCN(C)CC3)c3cccn3c12
inhibition [1]: 100%
inhibition [2]: 13%

C=CCN1CCC(COc2nc3scc(C)c3n3cccc23)CC1
inhibition [1]: 100%
Ki [5]: 8.51 nM
inhibition [2]: 26%
